According to BindingDB's records for doi:10.1021/jm049620r (University of Florida, 2004):
pEC50: −log10 of the molar value. Bridge positions count the residues as written; N and C are the ends. Peptide text beside a SMILES is read from it.

Target: Melanocyte-stimulating hormone receptor (Mus musculus, UniProt Q01727)
Assay: Agonistic activity against mouse Melanocortin 1 Receptor
In short: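 HEK-293 cells stably expressing the receptor (G418 selection), transiently transfected with a CRE/β-galactosidase reporter. Lysates read with ONPG at OD405 and normalized to protein content and forskolin (10^-4 M) response. EC50 from nonlinear least-squares fit, at least three independent experiments.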

Sequence of Melanocyte-stimulating hormone receptor (Q01727 whole entry): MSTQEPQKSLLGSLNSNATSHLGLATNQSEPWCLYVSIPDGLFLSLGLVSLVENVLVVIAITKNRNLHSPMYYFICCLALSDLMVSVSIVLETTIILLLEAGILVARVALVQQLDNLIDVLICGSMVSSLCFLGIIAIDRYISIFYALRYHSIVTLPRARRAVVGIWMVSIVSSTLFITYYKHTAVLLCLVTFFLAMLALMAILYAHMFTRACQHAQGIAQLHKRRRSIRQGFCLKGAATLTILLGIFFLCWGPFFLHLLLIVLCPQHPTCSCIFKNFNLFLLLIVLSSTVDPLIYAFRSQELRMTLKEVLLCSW

C[C@@H]1NC(=O)[C@H](CC(N)=O)NC(=O)[C@H](Cc2ccccc2)NC(=O)[C@H](Cc2ccccc2)NC(=O)[C@H](CCCNC(=N)N)NC(=O)[C@@H](NC(=O)[C@@H](N)Cc2ccc(O)cc2)CSSC[C@@H](C(=O)N[C@@H](Cc2ccc(O)cc2)C(N)=O)NC(=O)[C@H](Cc2ccccc2)NC1=O (H-YCRFFNAFCY-NH2; disulfide 2-9)
pEC50: 5.29
